ChEMBL document CHEMBL3758104, “Reinvestigating Old Pharmacophores: Are 4-Aminoquinolines and Tetraoxanes Potential Two-Stage Antimalarials?” (J Med Chem, 2016)
Active and inactive are the calls of the source. The calls are words filed in the database; no cut-off is given here.

Columns and labels:
[1] = Half life in human liver microsomes at 1 uM by LC-MS/MS analysis; assay type: ADME
[2] = tested on: HepG2; assay: Cytotoxicity against human HepG2 cells after 48 hrs by MTT assay; assay type: cell-based; details: HepG2, 48 h
[3] = tested on: Plasmodium berghei; assay: Antimalarial activity against Plasmodium berghei ANKA infected in C57Bl6 mouse at 10 mg/kg/day, po on days 3 to 5 by Thompson test; assay type: functional
[4] = tested on: Plasmodium berghei; assay: Antimalarial activity against Plasmodium berghei ANKA infected in C57Bl6 mouse at 20 mg/kg/day, po on days 3 to 5 by Thompson test; assay type: functional
[5] = tested on: Plasmodium falciparum; assay: Antimalarial activity against chloroquine-susceptible Plasmodium falciparum D6 after 48 hrs by [3H]hypoxanthine incorporation assay; assay type: functional, organism-based
Outline: (§1)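 P. falciparum D6 (Sierra I/UNC clone), W2 (Indochina I clone), TM91C235 (South-East Asian clone) cultured with compound; growth inhibition by [3H]hypoxanthine incorporation (modified Desjardins/Milhous method). Chloroquine, mefloquine, artemisinin as positive controls. IC50 in nM; technical triplicates, curve fits R2 0.96–1.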

[6] = tested on: Plasmodium falciparum; assay: Antimalarial activity against mutidrug resistant Plasmodium falciparum TM91C235 after 48 hrs by [3H]hypoxanthine incorporation assay; assay type: functional, organism-based; outline: as §1
[7] = tested on: Plasmodium falciparum; assay: Antimalarial activity against chloroquine-resistant Plasmodium falciparum W2 after 48 hrs by [3H]hypoxanthine incorporation assay; assay type: functional, organism-based; outline: as §1
[8] = Half life in mouse liver microsomes at 1 uM by LC-MS/MS analysis; assay type: ADME
[9] = Selectivity index, ratio of IC50 for human HepG2 cells to IC50 for chloroquine susceptible Plasmodium falciparum D6; assay type: toxicity, cell-based; details: read-out: Ratio IC50
[10] = tested on: Mus musculus; assay: Toxicity in Plasmodium berghei ANKA infected C57Bl6 mouse at 160 mg/kg/day, po administered for 3 days measured 2 times a day for 31 days; assay type: organism-based; details: in vivo, 744 h
[11] = tested on: Plasmodium berghei; assay: Antimalarial activity against Plasmodium berghei ANKA infected in C57Bl6 mouse at 160 mg/kg/day, po measured on day 3 to 5 by Thompson test; assay type: functional
[12] = tested on: Plasmodium berghei; assay: Antimalarial activity against Plasmodium berghei ANKA infected in C57Bl6 mouse at 80 mg/kg/day, po measured on day 3 to 5 by Thompson test; assay type: functional
[13] = tested on: Plasmodium berghei; assay: Antimalarial activity against Plasmodium berghei ANKA infected in C57Bl6 mouse at 40 mg/kg/day, po on days 3 to 5 by Thompson test; assay type: functional
[14] = tested on: Plasmodium berghei; assay: Antimalarial activity against Plasmodium berghei ANKA infected in po dosed C57Bl6 mouse administered on day 3 to 5 by Thompson test; assay type: functional
Outline: (§2)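 Modified Thompson test: C57Bl6 female mice inoculated intraperitoneally on day 0 with 1×10^6 P. berghei ANKA-infected erythrocytes; compound suspended in 0.5% hydroxyethylcellulose–0.1% Tween 80, given orally once daily on days 3, 4 and 5 post infection. Parasitemia by Giemsa-stained thin tail-blood smears on days 0, 3, 6, 10, 13, 17, 20, 24, 27, 31. Cure = survival without parasitemia to day 31.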

[15] = Inhibition of beta hematin formation measured as hemin equivalent after 18 hrs; assay type: physicochemical
Outline: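 Hemin (16 mM in DMSO) mixed with compound at 0.125–5 mol equiv to hemin, plus water and 8 M acetate buffer pH 5.2, 25% DMSO final. Incubated 18 h at 37 °C. Pellet washed with DMSO, dissolved in 0.1 M NaOH, absorbance read at 405 nm (corrected at 670 nm) against a hemin calibration.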

[16] = Octanol-water partition coefficient, logP of the compound; assay type: physicochemical
[17] = molecular target: hERG (KCNH2) (Homo sapiens, UniProt Q12809); assay: Inhibition of human ERG expressed in CHO cells at 5 uM by patch plate method; assay type: cell-based; details: CHO cells that express human ERG
Sequence of hERG (KCNH2) (Q12809 whole entry): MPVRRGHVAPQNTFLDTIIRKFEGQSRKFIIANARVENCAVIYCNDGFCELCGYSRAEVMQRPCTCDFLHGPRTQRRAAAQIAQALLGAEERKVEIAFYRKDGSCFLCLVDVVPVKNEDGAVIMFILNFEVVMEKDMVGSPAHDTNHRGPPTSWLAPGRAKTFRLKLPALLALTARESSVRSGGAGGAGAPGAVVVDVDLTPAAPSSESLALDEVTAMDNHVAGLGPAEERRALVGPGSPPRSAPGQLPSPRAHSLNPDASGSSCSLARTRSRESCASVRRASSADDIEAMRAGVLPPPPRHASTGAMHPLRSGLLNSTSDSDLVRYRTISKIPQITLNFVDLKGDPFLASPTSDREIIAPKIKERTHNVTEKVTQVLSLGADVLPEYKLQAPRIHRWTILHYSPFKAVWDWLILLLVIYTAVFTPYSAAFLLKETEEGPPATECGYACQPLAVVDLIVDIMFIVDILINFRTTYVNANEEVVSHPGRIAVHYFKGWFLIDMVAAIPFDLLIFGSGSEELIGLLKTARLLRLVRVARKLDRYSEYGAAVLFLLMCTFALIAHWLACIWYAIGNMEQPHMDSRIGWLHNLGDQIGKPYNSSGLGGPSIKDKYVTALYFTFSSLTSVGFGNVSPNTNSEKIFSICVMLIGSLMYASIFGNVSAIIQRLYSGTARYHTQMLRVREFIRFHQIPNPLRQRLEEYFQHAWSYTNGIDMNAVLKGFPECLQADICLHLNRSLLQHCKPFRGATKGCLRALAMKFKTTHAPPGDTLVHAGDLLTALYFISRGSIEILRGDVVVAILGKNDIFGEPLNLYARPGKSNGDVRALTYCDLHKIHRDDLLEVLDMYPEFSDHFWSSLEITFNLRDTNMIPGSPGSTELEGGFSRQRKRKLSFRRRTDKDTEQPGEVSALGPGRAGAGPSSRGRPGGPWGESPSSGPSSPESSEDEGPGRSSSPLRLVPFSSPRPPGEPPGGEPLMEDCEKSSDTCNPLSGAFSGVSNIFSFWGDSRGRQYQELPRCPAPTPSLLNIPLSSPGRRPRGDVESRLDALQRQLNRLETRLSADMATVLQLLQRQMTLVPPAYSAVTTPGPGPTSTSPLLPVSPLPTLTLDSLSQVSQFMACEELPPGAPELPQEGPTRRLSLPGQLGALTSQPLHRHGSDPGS

[18] = molecular target: Voltage-gated inwardly rectifying potassium channel KCNH2 (Homo sapiens, UniProt Q12809); assay: Inhibition of human ERG expressed in CHO cells by patch plate method; assay type: cell-based
Sequence of Voltage-gated inwardly rectifying potassium channel KCNH2 (Q12809 whole entry): as above

[19] = tested on: Salmonella typhimurium; assay: Mutagenic activity in Salmonella typhimurium TA98 at 500 ug/ml by Ames test in absence of S9 fractions; assay type: toxicity, organism-based; details: salmonella enterica subsp. enterica serovar typhimurium
Outline: (§3)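 Ames test in Salmonella typhimurium TA98 and TA100 at 500 μg/mL, with and without S9.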

[20] = tested on: Salmonella typhimurium; assay: Mutagenic activity in Salmonella typhimurium TA100 at 500 ug/ml by Ames test in absence of S9 fractions; assay type: toxicity, organism-based; details: salmonella enterica subsp. enterica serovar typhimurium; outline: as §3
[21] = tested on: Plasmodium berghei; assay: Antimalarial activity against sporozoite stage of Plasmodium berghei infected in human Huh7 cells assessed as inhibition of parasite infection pre-incubated for 24 hrs followed by parasite infection measured after 48 hrs by bioluminescence assay; assay type: functional, organism-based; details: Huh-7
[22] = tested on: Salmonella typhimurium; assay: Mutagenic activity in Salmonella typhimurium TA98 at 500 ug/ml by Ames test in presence of S9 fractions; assay type: toxicity, organism-based, S9 Fraction; details: salmonella enterica subsp. enterica serovar typhimurium; outline: as §3
[23] = tested on: Salmonella typhimurium; assay: Mutagenic activity in Salmonella typhimurium TA100 at 500 ug/ml by Ames test in presence of S9 fractions; assay type: toxicity, organism-based, S9 Fraction; details: salmonella enterica subsp. enterica serovar typhimurium; outline: as §3
[24] = tested on: Plasmodium berghei; assay: Antimalarial activity against Plasmodium berghei ANKA infected in C57Bl6 mouse assessed as reduction of parasitemia at 20 mg/kg/day, po administered for day 3 to 5 measured on day 6 by Thompson test; assay type: functional, organism-based; outline: as §2
[25] = tested on: Plasmodium berghei; assay: Antimalarial activity against Plasmodium berghei ANKA infected in C57Bl6 mouse assessed as curative effect at 20 to 40 mg/kg/day, po administered for day 3 to 5 by Thompson test
[26] = tested on: Plasmodium berghei; assay: Antimalarial activity against sporozoite stage of Plasmodium berghei infected in human Huh7 cells assessed as remaining parasite infection at 5 uM pre-incubated for 24 hrs followed by parasite infection measured after 48 hrs by bioluminescence assay; details: Huh-7
[27] = tested on: Plasmodium falciparum; assay: Antimalarial activity against 4th to 5th gametocyte stage of Plasmodium falciparum 3D7elo1-pfs16-CBG99 assessed as inhibition of gametocyte viability by luciferase reporter gene assay; assay type: functional, organism-based
Outline: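 Stage IV–V gametocytes of luciferase-expressing 3D7elo1-pfs16-CBG99 strain (CBG99 under pfs16 promoter); luciferase activity as viability read-out. Viability = 100×(treated−blank)/(untreated−blank), blank = 100 nM epoxomicin-treated sample. Epoxomicin and dihydroartemisinin as positive controls. IC50 from nonlinear regression of dose–response; mean of three experiments in duplicate.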

[28] = tested on: Plasmodium berghei; assay: Antimalarial activity against sporozoite stage of Plasmodium berghei infected in human Huh7 cells assessed as remaining parasite infection at 10 uM pre-incubated for 24 hrs followed by parasite infection measured after 48 hrs by bioluminescence assay; details: Huh-7
[29] = tested on: Plasmodium berghei; assay: Antimalarial activity against sporozoite stage of Plasmodium berghei infected in human Huh7 cells assessed as inhibition of parasite infection at 0.125 uM pre-incubated for 24 hrs followed by parasite infection measured after 48 hrs by bioluminescence assay; assay type: functional; details: Huh-7
[30] = tested on: Plasmodium berghei; assay: Antimalarial activity against sporozoite stage of Plasmodium berghei ANKA infected in C57Bl/6J mouse assessed as reduction in liver parasite load at 50 mg/kg/, po administered for 3 days measured after 48 hrs by luciferase reporter gene assay relative to control; assay type: functional; parameters: scale not given: the % may be the effect or the level left
Outline: (§4)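 C57BL/6J mice dosed by oral gavage (DMSO in sunflower oil) on three consecutive days: 24 h before, at, and 24 h after intravenous infection with luciferase-expressing P. berghei sporozoites. Controls got vehicle. Liver parasite load measured by in vivo luminescence 46–48 h after infection, after subcutaneous luciferin, expressed as % of controls. Two independent experiments.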

[31] = tested on: Plasmodium berghei; assay: Antimalarial activity against sporozoite stage of Plasmodium berghei ANKA infected in C57BL/6J mouse assessed as reduction in liver parasite load at 80 mg/kg/, po administered for 3 days measured after 48 hrs by luciferase reporter gene assay relative to control; assay type: functional; parameters: scale not given: the % may be the effect or the level left; outline: as §4
[32] = Intrinsic clearance in human hepatocytes assessed per 10^6 cells at 1 uM by LC-MS/MS analysis; assay type: ADME, cell-based, Hepatocyte; details: read-out: CLH
Outline: (§5)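 Cryopreserved human or mouse hepatocytes equilibrated for 30 min at 37 °C, then given 1 μM final compound in duplicate at 37 °C. Samples quenched at set times in ice-cold methanol with internal standards. Parent depletion by LC-MS/MS (MRM) as % of time zero, fitted to first-order decay. t1/2 = 0.693/k, and CLint derived from it. Verapamil and warfarin served as controls.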

[33] = Intrinsic clearance in mouse hepatocytes assessed per 10^6 cells at 1 uM by LC-MS/MS analysis; assay type: ADME, cell-based, Hepatocyte; details: read-out: CLH; outline: as §5
[34] = tested on: Hepatocyte; assay: Half life in human hepatocytes at 1 uM by LC-MS/MS analysis; assay type: ADME, cell-based; outline: as §5
[35] = Half life in mouse hepatocytes at 1 uM by LC-MS/MS analysis; assay type: ADME, cell-based, Hepatocyte; outline: as §5
[36] = tested on: Hepatocyte; assay: Drug metabolism in human hepatocytes assessed as monohydroxylated metabolite formation at 1 uM after 60 mins by LC-MS/MS analysis; assay type: ADME, cell-based; details: 1 h
Outline: (§6)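 Hepatocyte incubation of 1 μM compound at 37 °C, in duplicate. Supernatants analysed by LC-MS/MS, with SRM monitoring of phase I and II metabolites (oxidation, demethylation, dehydrogenation, glucuronidation, oxidation + glucuronidation).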

[37] = tested on: Hepatocyte; assay: Drug metabolism in mouse hepatocytes assessed as monohydroxylated metabolite formation at 1 uM after 60 mins by LC-MS/MS analysis; assay type: ADME, cell-based; details: 1 h; outline: as §6
[38] = tested on: Hepatocyte; assay: Drug metabolism in human hepatocytes assessed as dihydroxylated metabolite formation at 1 uM after 60 mins by LC-MS/MS analysis; assay type: ADME, cell-based; details: 1 h; outline: as §6
[39] = tested on: Hepatocyte; assay: Drug metabolism in mouse hepatocytes assessed as dihydroxylated metabolite formation at 1 uM after 60 mins by LC-MS/MS analysis; assay type: ADME, cell-based; details: 1 h; outline: as §6
[40] = tested on: Plasmodium berghei; assay: Antimalarial activity against Plasmodium berghei ANKA infected in C57Bl6 mouse assessed as reduction of parasitemia at 10 to 20 mg/kg/day, po administered for day 3 to 5 by Thompson test; assay type: functional, organism-based; outline: as §2
[41] = tested on: Hepatocyte; assay: Metabolic stability in human hepatocytes assessed as compound remaining at 1 uM after 60 mins by LC-MS/MS analysis; assay type: ADME, cell-based; details: 2 h, in the assay text read “120 mins” for “60 mins”; outline: as §5
[42] = tested on: Plasmodium berghei; assay: Antimalarial activity against sporozoite stage of Plasmodium berghei infected in human Huh7 cells assessed as remaining parasite infection at 2 uM pre-incubated for 24 hrs followed by parasite infection measured after 48 hrs by bioluminescence assay; details: Huh-7

Row | SMILES | half-life at 1 µM [1] | IC50 [2] | IC50 [5] | IC50 [6] | IC50 [7] | half-life at 1 µM [8] | Activity [10] | MST [11] | MST [12] | MST [13] | Activity [14] | MCD [14] | IC50 [15] | logP [16] | IC50 [21] | further results
1 | CC(CCNCC12CC3CC(CC(C3)C1)C2)Nc1ccnc2cc(Cl)ccc12 (centres undefined) | 1 h | 3040 nM | 10 nM | 10 nM | 10 nM | 1 h | Non-toxic | >31 days | >31 days | 17.2 days | Dose dependent effect | 80 mg/kg/day | 1.84 equiv | 3.85 | 1000 nM | MST [3]: 13 days; MST [4]: 15.2 days; selectivity ratio [9]: 305; MAC [14]: 10 mg/kg/day; inhibition at 5 µM [17]: 11.7%; IC50 [18]: > 5000 nM; Activity [19]: Non-toxic; Activity [20]: Non-toxic; Activity [22]: Non-toxic; Activity [23]: Non-toxic; Activity [24]: Active; Activity [25]: inactive; % infection at 5 µM [26]: 0.1%
2 | CC[C@H](C)[C@H](NC(=O)[C@H]([C@@H](C)CC)N(C)C(C)=O)C(=O)N[C@H](C(=O)N[C@@H](CC(C)C)C(=O)[C@@]1(C)CO1)[C@@H](C)O [EPOXOMYCIN] | – | – | – | – | – | – | – | – | – | – | – | – | – | – | – | IC50 [27]: 11.8 nM
3 | COc1cc(NC(C)CCCN)c2ncccc2c1 (centres undefined) [PRIMAQUINE] | – | – | – | – | – | – | – | – | – | – | – | – | – | – | – | % infection at 10 µM [28]: 62%
4 | CC(CCNCC12CC3CC(CC(C3)C1)C2)Nc1c(F)cnc2cc(Cl)ccc12 (centres undefined) | 0.217 h | 3970 nM | 135 nM | 197 nM | 238 nM | 0.35 h | Non-toxic | 26.2 days | >31 days | 18.4 days | Dose dependent effect | 80 mg/kg/day | 0.61 equiv | 3.25 | 310 nM | inhibition at 0.125 µM [29]: 38%; Activity [30]: 84%; Activity [31]: 92%; hepatocyte CLint at 1 µM [32]: 8.9 µL/min/1e6 cells; hepatocyte CLint at 1 µM [33]: 8.7 µL/min/1e6 cells; t1/2 [34]: 1.3 h; half-life at 1 µM [35]: 1.32 h; Drug metabolism [36]: metabolite_detected; Drug metabolism [37]: metabolite_detected; Drug metabolism [38]: metabolite_detected; Drug metabolism [39]: metabolite_detected; Activity [40]: inactive; Stability [41]: 32%; % infection at 2 µM [42]: 13%
